# Screens (PubChem)
# Sampled rows, rich in hits. Any-hit rate of the full collection: about 1.6%.
# CSN inh: CSN deneddylation inhibition; AID 651999; Q92905; inhibition, % at 12.5 µM; 360,000 tested, 0.38% active; Purified CSN, SCF-Nedd8-OG deneddylation, fluorescence polarization;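 active = pattern-corrected inhibition above about 35%, with an unprinted fluorescence ratio check between 0.5 and 1.5, limit read from the data, passing the limit was not always enough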;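 note: 0% = enzyme with substrate and 100% = substrate without enzyme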
# Target sequence (Q92905 whole entry, looked up, one chain of several): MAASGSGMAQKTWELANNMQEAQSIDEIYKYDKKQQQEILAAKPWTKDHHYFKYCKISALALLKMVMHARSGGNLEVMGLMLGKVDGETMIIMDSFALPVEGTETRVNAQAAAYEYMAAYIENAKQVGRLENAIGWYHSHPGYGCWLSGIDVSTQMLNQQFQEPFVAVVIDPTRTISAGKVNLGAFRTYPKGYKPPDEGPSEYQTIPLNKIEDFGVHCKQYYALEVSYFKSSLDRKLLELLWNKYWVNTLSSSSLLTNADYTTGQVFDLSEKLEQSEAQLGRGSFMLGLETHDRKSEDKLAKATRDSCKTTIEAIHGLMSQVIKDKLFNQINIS
#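 Assay system: purified human Csn5 enzyme expressed in HEK293T cells; measure: % inhibition; also added: SCFSkp2-Nedd8OG substrate at 10 nM final; technique: fluorescence polarization; times: reaction 90 min, room temperature; medium: Tris buffer pH 7.5, NaCl, DTT, Tween-20, trehalose, ovalbumin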
# TPT1 inh: blocks Candida albicans tRNA 2'-phosphotransferase. recombinant caTPT1, FP RNA substrate dephosphorylation. inhibition, % at 5 µM. 300,000 tested, 0.81% active;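 active = inhibition above the mean of all tested compounds plus 3 SD, set per screening campaign, cut at about 24% in these data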;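 note: plate controls were DMSO alone for no effect and ferristatin control at 100 nM for full effect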
# SENP1 inh: blocks the human SENP1 SUMO protease catalytic domain. Q9P0U3. recombinant SENP1 catalytic domain, CyPet-SUMO1-YPet FRET cleavage. inhibition, % at 10 µM. 360,000 tested, 0.21% active;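 active = inhibition at least 30% at 10 µM, raw YFP signal under a set limit, fluorescence ratio 0.5 to 1.5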;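 note: 0% = enzyme with DMSO and 100% = no enzyme wells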
#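 Material – human SENP1 catalytic domain · Input – SENP1 enzyme, 20 pM final · Compound dosing – single concentration of 10 µM compound, 0.5% DMSO final · Timing – enzyme reaction for 50 min at room temperature, dark · Measured by – FRET fluorescence in CFP and YFP emission channels · Control set – no-enzyme wells low, DMSO-plus-enzyme wells high control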
# Rpn11 inh: blocks the human proteasome subunit Rpn11; human 26S proteasome, Ub4-pepOG fluorescence polarization; 20S core pre-blocked with epoxomicin; inhibition, % at 20 µM; 360,000 tested, 0.59% active; O00487;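 active = inhibition at 20 µM, scaled to each plate's controls, above about 33%, limit read from the data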
# Target sequence (O00487 whole entry, looked up): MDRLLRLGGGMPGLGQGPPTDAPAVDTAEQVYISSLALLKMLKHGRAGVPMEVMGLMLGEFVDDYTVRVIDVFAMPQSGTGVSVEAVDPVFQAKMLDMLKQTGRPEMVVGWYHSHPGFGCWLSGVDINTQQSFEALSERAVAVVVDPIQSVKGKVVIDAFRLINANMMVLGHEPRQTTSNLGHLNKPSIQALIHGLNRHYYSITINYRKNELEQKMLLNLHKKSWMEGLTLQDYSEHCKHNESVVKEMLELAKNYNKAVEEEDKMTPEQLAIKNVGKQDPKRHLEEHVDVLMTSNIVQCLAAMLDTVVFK
# HNF4A DNA FP: change in binding of human HNF4 alpha to DNA | activity change, % at 10 µM | 360,000 tested, 0.3% active | HNF4a-FITC DNA binding, fluorescence polarization, 1 h | P41235; in the data active = activity change above about 30%, passing the limit was not always enough
# SENP1 conf: SENP1 (human) inhibition, single concentration confirmation | inhibition, % at 10 µM | 520 tested, 34% active | shares compounds with SENP1 inh | recombinant SENP1, CyPet-SUMO1-YPet FRET cleavage; in the data active = inhibition mostly above about 35%, no sharp cut-off; inactive = mostly below about 32%;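 note: 0% = enzyme with DMSO and 100% = no enzyme control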
# SENP1 kin conf: confirmation of human SENP1 SUMO protease inhibitors, kinetic. shares compounds with SENP1 inh. recombinant SENP1, CyPet-SUMO1-YPet FRET kinetic cleavage. inhibition, % at 10 µM. 520 tested, 26% active. AID 651690; in the data active = inhibition mostly above about 32%, no sharp cut-off; inactive = mostly below about 29%;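 note: 0% = DMSO with enzyme and 100% = no enzyme substrate only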
# Active calls of the source: *; . = not tested or not shown.
SMILES,CSN inh,TPT1 inh,SENP1 inh,Rpn11 inh,HNF4A DNA FP,SENP1 conf,SENP1 kin conf
CN1C(=O)/C(=C/c2ccc(OC(=O)c3ccco3)cc2)SC1=S,12.0,4.1,46.0*,30.8,29.6,22.9,12.2
CCC(C(=O)NCc1ccccc1OC)c1ccccc1 (centres undefined),-0.1,-5.0,1.6,-3.1,-0.3,.,.
Cn1nnnc1SCC(=O)Nc1cc(S(=O)(=O)N2CCCCC2)ccc1Cl,4.0,.,0.5,-6.0,2.5,.,.
COC(=O)/C=C1\S/C(=N/NC(=O)c2ccc(OC)cc2)NC1=O,3.0,-2.5,53.9*,0.2,3.0,6.8,7.6
CN1C(=O)/C(=C\c2ccc(OC(=O)c3ccco3)cc2)SC1=S,14.0,-1.7,44.2*,31.8,27.4,10.9,5.9
Cc1ccc(/C=C2\Oc3c(ccc(O)c3CN3CCN(C)CC3)C2=O)cc1,4.0,13.2,-22.5,-7.6,3.2,.,.
O=C1NC(=S)N/C1=C/c1cccc([N+](=O)[O-])c1O,0.9,5.1,40.3*,12.0,3.2,28.3,14.8
Nc1c2c(nc3cccc(Cl)c13)N(c1ccccc1)CC2,1.6,5.1,55.0*,8.1,1.3,-12.0,-3.4
O=C(NN1C(=O)C2C(c3ccccc3)C=CC(c3ccccc3)C2C1=O)c1cccc(Br)c1 (centres undefined),0.1,-5.0,40.5*,-3.1,4.3,11.2,12.3
CC(=O)Oc1ccc(N2C(=O)C3C(C2=O)C(C(=O)c2ccc(Cl)cc2)N2CCCC32)cc1 (centres undefined),3.1,-8.9,60.6*,-11.7,11.3,85.6*,44.9*
O=[N+]([O-])c1cccc(/C=C/c2nc(C=Nc3ccccc3)c(O)o2)c1,0.8,14.4,32.9*,39.8,7.5,17.1,18.4
Cc1c(/C=N/NC(=O)CNc2ccccc2)c2ccccn2c1C(=O)c1ccc(Cl)cc1,-0.8,3.0,30.6*,19.5,2.8,30.7,20.1
COc1ccccc1CC(=O)Nc1ccc(S(=O)(=O)N2CC(C)CC(C)C2)cc1 (centres undefined),-6.6,.,-1.3,6.6,1.0,.,.
Clc1cccc(Cl)c1C[n+]1ccc2ccccc2c1,7.2,8.4,67.6*,36.0,1.8,6.7,13.4
Cn1ncc2c(=O)[nH]nnc21,-5.3,.,1.4,-1.9,-1.7,.,.
COC(=O)C1=C(C)N(Cc2ccco2)C(=O)/C1=C\c1ccc(N(C)C)cc1,-72.0,5.7,46.1*,.,47.0,22.6,16.6
COc1ccc(OC)c(/C=C2\SC(=S)N(N3CCOCC3)C2=O)c1,0.8,7.8,38.5*,1.5,7.8,2.8,0.5
COc1ccccc1N1CCN(Cc2cc(=O)oc3cc(C)ccc23)CC1,3.7,.,2.2,3.2,1.7,.,.
O=C(N/N=C/c1cc([N+](=O)[O-])ccc1Cl)c1cc(-c2ccccc2)nc2ccccc12,-0.3,2.9,0.9,-0.9,-2.8,.,.
COc1cc(/C=C2\SC(=S)N(N3CCOCC3)C2=O)ccc1O,7.9,14.9,52.7*,0.0,-9.5,15.2,11.2
O=C(NN1C(=O)C2C(c3ccccc3)C=CC(c3ccccc3)C2C1=O)c1ccccc1 (centres undefined),-4.5,4.0,40.6*,-4.4,1.6,5.5,6.0
COc1ccc(N=C2NC(=O)/C(=C/C=C/c3ccccc3)S2)cc1,3.7,-1.3,2.1,0.2,2.6,.,.
COc1ccc(NC(=O)COc2ccccc2Cc2ccccc2)cc1S(=O)(=O)N1CCOCC1,-2.0,.,-0.2,4.7,13.4,.,.
COc1cc(C(=O)NCC2CCCN2S(=O)(=O)c2cccs2)cc(OC)c1OC (centres undefined),0.5,-0.4,-8.9,4.4,1.6,.,.
Cn1nnnc1SCC(=O)NC1CCCc2ccccc21 (centres undefined),6.4,-2.8,0.5,0.8,-2.4,.,.
SMILES,CSN inh,TPT1 inh,SENP1 inh,Rpn11 inh,HNF4A DNA FP,SENP1 conf,SENP1 kin conf
COc1ccc2nc(Nc3nc(CSc4ccc(C)cc4)cc(=O)[nH]3)nc(C)c2c1,0.6,-1.2,2.5,-1.9,-0.8,.,.
Cc1cc(C)c(C#N)c(SCCN2CCCCC2)n1,3.5,.,-1.4,-4.0,-0.5,.,.
O=C(NCCNC(=O)c1ccco1)c1ccc(F)cc1,0.9,-3.1,0.8,-2.5,3.4,.,.
COc1cc(/C=C2\SC(=S)N(CC(=O)O)C2=O)ccc1OC(=O)c1ccco1,11.7,4.9,38.9*,31.3,28.4,83.0*,62.9*
COc1ccc(N/N=C(/C)c2cnnc(-c3ccccc3)n2)cc1,26.2,2.8,65.9*,.,46.2*,10.0,10.2
Cc1cccnc1C(NC(=O)C1CCN(CCCOc2ccc(F)cc2)CC1)c1ccccc1 (centres undefined),1.0,.,-0.8,-1.0,-2.0,.,.
O=C1CC[C@@H]2C[C@@]3(C[C@@H]4CCN1[C@H]24)Nc1cc([N+](=O)[O-])ccc1NC3=NCc1ccccc1,4.3,.,54.8*,6.0,-2.7,42.1*,26.3
N#CC(=Cc1ccc(-c2ccccc2)cc1)C(=O)c1ccccc1,10.7,.,-40.7,13.8,-2.3,.,.
Cc1cc(C)c2cc(C#N)c(SCC(=O)NCc3ccco3)nc2c1,6.8,5.9,40.6*,6.8,0.6,3.0,15.9
CCOC(=O)c1sc(N=NC2=C(O)CC(C)(C)CC2=O)c(C(=O)OCC)c1C,-9.2,-3.2,56.4*,32.7,14.6,29.9,20.1
CCOCCCn1c(=NC(C)=O)c(C#N)cc2c(=O)n3ccccc3nc21,-5.1,-3.1,-33.9,-5.9,-4.0,.,.
Cc1nnc(SCC(=O)NCCC2=CCCCC2)[nH]c1=O,-2.6,.,1.6,1.9,0.9,.,.
CCCNc1nc2ccccc2n2c(C)nnc12,4.2,-2.4,30.8*,6.0,0.8,5.2,9.8
O=C1N=C(c2ccccc2)C(c2ccccc2)N1 (centres undefined),2.3,-2.1,1.4,-0.4,2.5,.,.
CN(C)c1ccc(/C=C/c2cccc[n+]2[O-])cc1,-1.8,7.5,-0.2,36.8,17.2,.,.
CCOC(=O)/C(=C/C=C1\Sc2cc(C)c(C)cc2N1CC)C(C)=O,35.1,.,-37.7,.,171.4,.,.
CCc1ccc(Nc2n[n+](-c3ccccc3)c(-c3ccc(OCc4ccccc4)cc3)s2)cc1,7.0,-0.8,0.8,16.0,-4.8,.,.
Cc1ccc2cc(/C=C(\C#N)C(N)=O)c(N3CCCCC3)nc2c1,5.0,4.4,75.2*,17.2,5.3,49.7*,38.5*
